For test [1], the target named is T1, Macrophage migration inhibitory factor (Homo sapiens, UniProt P14174).
T1 sequence (P14174 whole entry): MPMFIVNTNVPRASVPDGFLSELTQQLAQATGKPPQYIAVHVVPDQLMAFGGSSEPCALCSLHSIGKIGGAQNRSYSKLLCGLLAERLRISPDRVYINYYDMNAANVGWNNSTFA
The experiment in a line: Inhibition of MIF-mediated dopachrome tautomerase activity. The procedure, abridged:
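l-Dopachrome methyl ester substrate (2.4 mm prepared stock, from sodium periodate oxidation of l-3,4-dihydroxyphenylalanine methyl ester) added to recombinant MIF (50 nm) in 50 mm potassium phosphate, pH 6, 0.5 mm EDTA at room temperature.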

In a further test the test system is Mus musculus. The experiment in a line: Increase in survival rate in cecal ligation and puncture-induced peritonitis mouse model administered twice a day after 24 hrs of sepsis induction at 3.5 mg/kg, ip for 3 days. The format is functional. To be noted: route intraperitoneal. The procedure, abridged:
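Mice anaesthetised with ketamine 100 mg/kg plus xylazine 8 mg/kg im. Cecum ligated below the ileocecal valve and punctured once with a 22-gauge needle. Post-surgery: Premaxin 0.5 mg/kg sc and saline 20 ml/kg sc. Dosing ip in 20% aqueous DMSO vehicle began 24 h post-CLP, twice daily for 3 days. n = 13 per group; survival followed 2 weeks.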

Test [2] addresses Transcription factor p65 (Mus musculus) (UniProt Q04207). The experiment in a line: Inhibition of NF-kappaB activation in LPS-induced mouse RAW264.7 cells by electrophoretic mobility shift assay. (In general: In EMSA bound probe runs differently from free probe, usually more slowly.)

Chain of Transcription factor p65 (Mus musculus) (Q04207 whole entry, looked up): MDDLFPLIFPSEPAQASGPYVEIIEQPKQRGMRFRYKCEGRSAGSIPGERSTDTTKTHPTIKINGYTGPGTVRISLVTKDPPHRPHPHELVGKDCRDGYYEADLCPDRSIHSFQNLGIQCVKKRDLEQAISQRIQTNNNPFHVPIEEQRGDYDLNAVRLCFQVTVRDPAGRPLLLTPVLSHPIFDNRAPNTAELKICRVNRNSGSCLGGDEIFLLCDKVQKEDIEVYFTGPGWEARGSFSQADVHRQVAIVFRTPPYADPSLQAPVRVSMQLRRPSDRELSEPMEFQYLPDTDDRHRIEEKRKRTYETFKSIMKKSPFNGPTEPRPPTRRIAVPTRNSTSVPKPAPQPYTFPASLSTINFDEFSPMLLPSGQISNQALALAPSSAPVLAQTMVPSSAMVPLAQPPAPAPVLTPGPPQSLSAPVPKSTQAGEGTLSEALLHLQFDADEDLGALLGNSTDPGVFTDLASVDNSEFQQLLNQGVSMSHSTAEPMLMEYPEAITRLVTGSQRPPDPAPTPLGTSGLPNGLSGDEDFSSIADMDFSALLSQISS

One may read the IC50 as the midpoint of a concentration-inhibition curve. Lower therefore signals greater potency in that assay. `CC(=O)O/N=C/c1ccc(O)cc1` returned an IC50 in test [1] of 147 µM.

Turning to `O=C(CCC1CCCCC1)O/N=C/c1ccc(O)cc1`, inhibition in test [1] was half-maximal at 3 µM (IC50).

`CC(C)CC(=O)O/N=C/c1ccc(O)cc1` displayed a concentration for half-maximal inhibition (IC50) in test [1] of 7 µM.

`CC(C)C(=O)O/N=C/c1ccc(O)cc1` displayed an IC50 in test [1] of 25 µM.

Consider `O=C(O/N=C/c1ccc(O)cc1)C1CC=CCC1` (stereo not drawn), for which, in test [1], the IC50 came out at 3.4 µM.

As for `CC(C)(C)C(=O)O/N=C/c1ccc(O)cc1`, in test [1], the half-inhibitory concentration (IC50) was 113 µM.

For `O=C(O/N=C/c1ccc(O)cc1)C1CCCC1`, half-maximal inhibition in test [1] (IC50) was put at 4 µM.

Consider `O=C(O/N=C/c1ccc(O)cc1)c1ccccc1`, for which the IC50 in test [1] turned out to be 7 µM.

The compound `O=C(O/N=C/c1ccc(O)cc1)C1CCCCC1` yielded a survival at 3.5 mg/kg with Mus musculus of 70%. For the same compound, the Activity result in test [2] was “Dose-dependent effect”.

On to `CC(C)(C)CC(=O)O/N=C/c1ccc(O)cc1`, for which the half-inhibitory concentration (IC50) in test [1] was 7 µM.

Take `O=C(O/N=C/c1ccc(O)cc1)C1CCC1`: in test [1], the IC50 was found to be 11 µM.

`CCCCC(=O)O/N=C/c1ccc(O)cc1` came in with a 50% inhibitory concentration (IC50) in test [1] of 14.5 µM.

For the origin of these results see ChEMBL document CHEMBL1142228, “Alternative chemical modifications reverse the binding orientation of a pharmacophore scaffold in the active site of macrophage migration inhibitory factor” (J Biol Chem, 2007).
